# Unmarked numbers belong to inactive results.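 Rule for the calls, unless noted: active = growth inhibition above 25% in both replicates, a cutoff set 3 SD above the mean; inconclusive = above 25% in only one replicate; inactive = the rest.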
# Test: S. cerevisiae growth inhibition in permissive medium (OD615), pilot counter-assay for S. cerevisiae lifespan shortening project, permissive growth control (AID 705)
# Settings: OD615, 24 h, at 10 µM, hits give high values
# Outline: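 Material: engineered DeaD yeast; Compound: one dose 10 µM, DMSO 0.25% final; Detection: absorbance (optical density) at 615 nm; Buffer or medium: permissive raffinose/galactose medium; Timing: 24 h exposure, 30 °C.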
row,Compound,growth inhibition [%]
1,COc1ccc2cc(CCNC(=O)c3c(-c4ccccc4Cl)noc3C)c(=O)[nH]c2c1,-14.1
2,CCOc1ccc(S(=O)(=O)N2CCN(S(=O)(=O)c3ccc(OCC)cc3)C(C)C2)cc1 (stereo not drawn),-7.32
3,Cc1occc1-c1nnc(SCCCC(=O)c2ccc(F)cc2)n1C,-1.02
4,Cc1ccc(CCN2CC(C(=O)NCc3cccnc3)CC2=O)cc1 (stereo not drawn),6
5,COc1ccccc1OCC(=O)Nc1ccc(S(=O)(=O)N2CCCCCC2)cc1,-10.1
6,CCN(c1ccccc1)S(=O)(=O)c1ccc(N)cc1,-4.66
7,CCOc1cccc(C(=O)Nc2nnc(-c3ccco3)s2)c1,-7.86
8,c1ccc2c(c1)CCCN2c1nc2ccccc2n2cnnc12,-6.12
9,O=C(CN1CCN(c2ccccc2F)CC1)c1ccc2cc[nH]c2c1,-12.6
10,Cc1cccc(OCc2nnc(SCC(=O)NCCc3ccccc3)o2)c1,-3.83
11,C=C(C)c1cccc(C(C)(C)NC(=O)N2CCN(c3ccccn3)CC2)c1,-11.1
12,Cc1ccc(S(=O)(=O)NCc2ccco2)cc1C,-1.9
13,COc1ccc(C(=O)NCC(c2cccnc2)N2CCN(c3ccccc3)CC2)cc1OC (stereo not drawn),-5.73
14,O=C(Cn1ncc2c1-c1ccccc1OC2)Nc1ccc(S(=O)(=O)N2CCCCC2)cc1,0.515
15,CC1CCCN(c2ncnc3c2cnn3-c2ccc(Cl)cc2)C1 (stereo not drawn),-6.17
16,CCOC(=O)N1CCC(NC(=O)C2CCCCN2S(=O)(=O)c2ccc(F)cc2)CC1 (stereo not drawn),-12.5
17,CC1NC(=O)NC1CCCCC(=O)O (stereo not drawn),-6.38
18,CCc1ccc(NC(=O)C2CC=CCC2C(=O)O)cc1 (stereo not drawn),6.68
19,CCN(CCCNC(=O)Cn1cc2c(n1)CCCC2)c1cccc(C)c1,-4.97
20,O=C(NC1CCCCCCC1)C1CCC(CNc2c(N3CCCC3)c(=O)c2=O)CC1 (stereo not drawn),-6.82

row,Compound,growth inhibition [%]
1,CNC(=O)CN1C(=O)c2ccccc2S1(=O)=O,-5.12
2,O=C(O)CCC(C(=O)O)n1c(O)c(C2=c3ccccc3=NC2=O)sc1=S (stereo not drawn),-5.76
3,CCOc1ccccc1NC(=O)C1CCN(S(=O)(=O)c2ccc(OC)c(OC)c2)CC1,-4.97
4,Cc1cc(C)c(S(=O)(=O)Nc2nnc(C)s2)c(C)c1,-20.6
5,Cc1ccc(C(c2sc3nc(C)nn3c2O)N2CCN(CCO)CC2)cc1 (stereo not drawn),-1.01
6,CCN(CC)C(=O)c1sc(NC(=O)c2ccoc2C)c(C(=O)OC)c1C,-5.36
7,Cc1oc2c(c1C(=O)NC(Cc1c[nH]c3ccccc13)C(=O)O)CCCC2 (stereo not drawn),-8.56
8,COc1cccc(C2NC(=O)NC(O)(C(F)(F)F)C2C(=O)c2cccnc2)c1OC (stereo not drawn),2.02
9,Cc1noc(C)c1S(=O)(=O)N(CC(=O)Nc1ccc2c(c1)OCO2)c1ccc(C(C)C)cc1,-5.59
10,COc1ccc(C2CC(=O)N3CN(c4ccc(C)c(Cl)c4)CSC3=C2C#N)cc1 (stereo not drawn),5.58
11,O=C(Cc1cccs1)N1CCN(c2ccccn2)CC1,-2.47
12,O=C(O)CC1C(=O)NCCN1CCCc1ccccc1 (stereo not drawn),-11.4
13,CCCCN(CC)CCNC(=O)Cn1cnc2sc(C)c(S(=O)(=O)N3CCOCC3)c2c1=O,-7.83
14,CC1(C)C(C#N)=C(N)OC2=C1C(=O)CCC2,-8.74
15,CCc1nnc(NC(=O)c2ccc(S(=O)(=O)N3CCOCC3)cc2)s1,-10.4
16,Cc1ccnc(N2C(=O)c3ccccc3C2Nc2ccccc2Cl)c1 (stereo not drawn),-15.2
17,CCCCOC(=O)Nc1ccc(S(=O)(=O)Nc2cc(C)nc(C)n2)cc1,-16.6
18,O=C1Nc2cc(Cl)cnc2N2CCCC12 (stereo not drawn),-2.57
19,CCn1c(-c2ccccc2O)n[nH]c1=S,1.96

# Test: S. cerevisiae growth inhibition in restrictive medium, OD615, pilot screen, restrictive growth control, yeast lifespan reduction project (AID 706;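 active = growth inhibition above a set limit, 3 SD over mean compound inhibition, in both replicates, cut at about 43% in these data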;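 note: modified DeaD lifespan yeast strain shifted to restrictive glucose medium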)
# Settings: OD615, 48 h, at 10 µM, hits give high values
# Outline: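 Buffer or medium: restrictive glucose medium (CSMM-D); test system: modified S. cerevisiae; doses: single dose of 10 µM compound final, 0.25% DMSO; schedule: 48 h compound exposure at 30 °C; detection: absorbance (optical density) measured at 615 nm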
row,Compound,growth inhibition [%]
1,COc1ccc2cc(CCNC(=O)c3c(-c4ccccc4Cl)noc3C)c(=O)[nH]c2c1,-21.1
2,CCOc1ccc(S(=O)(=O)N2CCN(S(=O)(=O)c3ccc(OCC)cc3)C(C)C2)cc1 (stereo not drawn),1.25
3,Cc1occc1-c1nnc(SCCCC(=O)c2ccc(F)cc2)n1C,3.81
4,Cc1ccc(CCN2CC(C(=O)NCc3cccnc3)CC2=O)cc1 (stereo not drawn),5.13
5,COc1ccccc1OCC(=O)Nc1ccc(S(=O)(=O)N2CCCCCC2)cc1,-4.95
6,CCN(c1ccccc1)S(=O)(=O)c1ccc(N)cc1,-1.86
7,CCOc1cccc(C(=O)Nc2nnc(-c3ccco3)s2)c1,-7.51
8,c1ccc2c(c1)CCCN2c1nc2ccccc2n2cnnc12,-9.76
9,O=C(CN1CCN(c2ccccc2F)CC1)c1ccc2cc[nH]c2c1,-6.94
10,Cc1cccc(OCc2nnc(SCC(=O)NCCc3ccccc3)o2)c1,-15.6
11,C=C(C)c1cccc(C(C)(C)NC(=O)N2CCN(c3ccccn3)CC2)c1,0.485
12,Cc1ccc(S(=O)(=O)NCc2ccco2)cc1C,-6.06
13,COc1ccc(C(=O)NCC(c2cccnc2)N2CCN(c3ccccc3)CC2)cc1OC (stereo not drawn),0.095
14,O=C(Cn1ncc2c1-c1ccccc1OC2)Nc1ccc(S(=O)(=O)N2CCCCC2)cc1,-5.21
15,CC1CCCN(c2ncnc3c2cnn3-c2ccc(Cl)cc2)C1 (stereo not drawn),-16.3
16,CCOC(=O)N1CCC(NC(=O)C2CCCCN2S(=O)(=O)c2ccc(F)cc2)CC1 (stereo not drawn),-1.21
17,CC1NC(=O)NC1CCCCC(=O)O (stereo not drawn),2.25
18,CCc1ccc(NC(=O)C2CC=CCC2C(=O)O)cc1 (stereo not drawn),5.45
19,CCN(CCCNC(=O)Cn1cc2c(n1)CCCC2)c1cccc(C)c1,3.35
20,O=C(NC1CCCCCCC1)C1CCC(CNc2c(N3CCCC3)c(=O)c2=O)CC1 (stereo not drawn),0.64

row,Compound,growth inhibition [%]
1,CNC(=O)CN1C(=O)c2ccccc2S1(=O)=O,1.27
2,O=C(O)CCC(C(=O)O)n1c(O)c(C2=c3ccccc3=NC2=O)sc1=S (stereo not drawn),-1.01
3,CCOc1ccccc1NC(=O)C1CCN(S(=O)(=O)c2ccc(OC)c(OC)c2)CC1,-2.79
4,Cc1cc(C)c(S(=O)(=O)Nc2nnc(C)s2)c(C)c1,-11.7
5,Cc1ccc(C(c2sc3nc(C)nn3c2O)N2CCN(CCO)CC2)cc1 (stereo not drawn),7
6,CCN(CC)C(=O)c1sc(NC(=O)c2ccoc2C)c(C(=O)OC)c1C,5.77
7,Cc1oc2c(c1C(=O)NC(Cc1c[nH]c3ccccc13)C(=O)O)CCCC2 (stereo not drawn),-5.62
8,COc1cccc(C2NC(=O)NC(O)(C(F)(F)F)C2C(=O)c2cccnc2)c1OC (stereo not drawn),-2.12
9,Cc1noc(C)c1S(=O)(=O)N(CC(=O)Nc1ccc2c(c1)OCO2)c1ccc(C(C)C)cc1,-3.17
10,COc1ccc(C2CC(=O)N3CN(c4ccc(C)c(Cl)c4)CSC3=C2C#N)cc1 (stereo not drawn),21.9
11,O=C(Cc1cccs1)N1CCN(c2ccccn2)CC1,-11.1
12,O=C(O)CC1C(=O)NCCN1CCCc1ccccc1 (stereo not drawn),-8.64
13,CCCCN(CC)CCNC(=O)Cn1cnc2sc(C)c(S(=O)(=O)N3CCOCC3)c2c1=O,0.72
14,CC1(C)C(C#N)=C(N)OC2=C1C(=O)CCC2,-5.87
15,CCc1nnc(NC(=O)c2ccc(S(=O)(=O)N3CCOCC3)cc2)s1,-20.2
16,Cc1ccnc(N2C(=O)c3ccccc3C2Nc2ccccc2Cl)c1 (stereo not drawn),-17.5
17,CCCCOC(=O)Nc1ccc(S(=O)(=O)Nc2cc(C)nc(C)n2)cc1,-11.7
18,O=C1Nc2cc(Cl)cnc2N2CCCC12 (stereo not drawn),8.33
19,CCn1c(-c2ccccc2O)n[nH]c1=S,25.6

# Source: PubChem BioAssay
